High-throughput results: PubChem BioAssay, several laboratories
Hits are enriched below; roughly 12% of the tested compounds scored in any of these assays.
Diaphorase act: activates diaphorase or chemically reduces, flagging diaphorase assay artifacts; Diaphorase/resazurin coupled assay, resorufin fluorescence, 16 min; active compounds read high; 1 = vehicle wells, 0 = NADH-free wells; activation factor at 20 µM; hit rate 0.005% among 190,000;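 active = diaphorase activity raised at least twofold by the compound at 20 µM; inactive = activation factor below 2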
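Measured by – red resorufin fluorescence at 544/590 nm excitation/emission · Test system – Clostridium kluyveri diaphorase, purified enzyme · Incubation – reaction time 16 min, room temperature · Buffer or medium – 50 mM HEPES pH 7.4 with 4.542 mM MgCl2, 0.005% Tween 20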
Cl transport mod: KCC2 (human) Cl- transport modulation | Q9H2X9 | KCC2 cells, thallium flux FluoZin-2 fluorescence | B-score of Tl+ flux slope (higher = more flux/activation; lower = inhibition) at 10 µM | hit rate 2.2% among 190,000 | AID 1456;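 active = thallium flux slope and its plate-corrected score both differing from the plate sample mean at a set confidence after two filtering rounds, in either direction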;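 also: slope of fluorescence scaled to starting intensity during 10 to 20 s after thallium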
ROMK mod: modulates human ROMK potassium channel activity | hit rate 2% among 130,000 | AID 1918 | Tet-inducible ROMK, thallium flux fluorescence; actives lie on both sides | B-score at 10 µM;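 active = signal ratio slope over the read window, or its plate-corrected B-score, at least 3 SD from the plate mean, either direction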;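 also: B-score of the F/F0 ratio slope over 7 to 12 s after thallium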
Target sequence (P48048 whole entry, looked up): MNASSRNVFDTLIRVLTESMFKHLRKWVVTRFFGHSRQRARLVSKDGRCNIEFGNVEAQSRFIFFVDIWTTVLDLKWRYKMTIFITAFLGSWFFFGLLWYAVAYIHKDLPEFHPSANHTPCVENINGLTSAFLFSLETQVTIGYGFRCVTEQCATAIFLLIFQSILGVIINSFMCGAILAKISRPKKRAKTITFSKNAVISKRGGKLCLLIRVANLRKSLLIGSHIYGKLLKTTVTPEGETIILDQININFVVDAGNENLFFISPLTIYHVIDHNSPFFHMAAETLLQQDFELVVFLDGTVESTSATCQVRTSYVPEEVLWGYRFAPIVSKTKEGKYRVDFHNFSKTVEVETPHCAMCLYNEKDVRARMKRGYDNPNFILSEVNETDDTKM
WT yeast gro inh: growth inhibition of WT yeast, mitochondrial fusion screen; mitochondrial fusion phenotypic screen, WT strain; hit rate 2.1% among 190,000; inhibition, % at 10 µM; in the data active = inhibition above about 58%; tested in S. cerevisiae
L major viab: inhibitors of Leishmania major promastigote growth; Leishmania major promastigotes, resazurin fluorescence viability; inhibition, % at 10 µM; hit rate 9% among 200,000; in the data active = inhibition above about 50%;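 also: promastigotes grown with compound for 44 hours at 28 °C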
Diaphorase inh: inhibits diaphorase or chemically oxidizes, flagging diaphorase assay artifacts; diaphorase resazurin-to-resorufin fluorescence, NADH, 16 min; bacterial (C. kluyveri) enzyme, not human; inhibition, % at 20 µM; hit rate 0.69% among 190,000; AID 1217;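 active = primary screen inhibition at 20 µM above a set limit, cut at about 50% in these data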
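Test system: Clostridium kluyveri diaphorase enzyme / Quantity: diaphorase at 0.14 U/mL in enzyme working solution / Incubation: 16-min room-temperature incubation before reading / Benchmarks: NADH-free wells as positive control, DMSO-only neutral wells / Signal: resorufin fluorescence 544/590 nm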
Of the large screens only hits and unclear results are named; the others gave an inactive call.

COc1ccc(Cl)cc1-c1nc(-c2ccc(NC(=O)c3cccs3)cc2)no1	L major viab 65
O=C(Nc1ccc(CN2CCOCC2)cc1)c1ccc(-c2ccc(Cl)cc2Cl)o1	L major viab 74 (no result: ROMK mod)
CCN(CC)c1ncccc1C(=O)NCc1cccs1	none (no result: ROMK mod)
CCOC(=O)N1CCN(C(=O)CN(C)S(=O)(=O)c2ccc3c(c2)C(C)(C)C(=O)N3C)CC1	WT yeast gro inh 67.6 (no result: Cl transport mod)
COc1cccc(CN2CCN(C(=S)NCc3ccc(Cl)cc3)CC2)c1	WT yeast gro inh 67, L major viab 89
Cc1c(=O)n(OCc2cccc(F)c2)c2ccccc2[n+]1[O-]	none (no result: ROMK mod)
CCc1cc2cc3c(cc2nc1SCC(=O)N1CCN(C(=O)c2ccco2)CC1)OCO3	L major viab 84 (no result: Cl transport mod)
CCOC(=O)C1(Cc2cccc(OC)c2)CCN(Cc2cccc3cnccc23)CC1	L major viab 91 (no result: Cl transport mod)
COc1ccc(-c2noc(CN(C)C(=O)Nc3ccccc3)n2)cc1	none (no result: ROMK mod)
CCOC(=O)CNC(=O)Nc1ccccc1C(=O)OC	none
COCn1c(-c2ccc(OC)cc2)nc2ccccc21	none (no result: ROMK mod)
CCCn1nnnc1SCC(=O)NCc1ccc2c(c1)OCO2	none
CCOC(=O)c1ccc(CC(=O)c2oc3cc(O)ccc3c2C)o1	none (no result: ROMK mod)
COc1ccc(C2=NOC(C(=O)Nc3ccc4c(c3)OCO4)C2)cc1OC (configuration not stated)	none
OCC1CCCN(c2ncnc3scc(-c4ccccc4)c23)C1 (configuration not stated)	none
CCCCN(CC)Cc1ccc(CNC(=S)Nc2cccc(F)c2)o1	L major viab 78
COc1ccc(NS(=O)(=O)c2cc(NC(=O)C3CC3)ccc2N2CCCCC2)cc1	L major viab 55.8
O=C(OCc1nnc(-c2ccccc2)o1)C1CCN(S(=O)(=O)c2cccs2)CC1	none (no result: Cl transport mod)
CCOc1ccccc1NC(=S)NCCc1ccc(F)cc1	WT yeast gro inh 62
CNC(=O)C1CC(=O)N(CCCc2ccccc2)C(=Nc2ccccc2)S1 (configuration not stated)	L major viab 55
Cn1nnnc1SCC(=O)c1ccc(Br)s1	none (no result: ROMK mod)
COc1ccc(-n2cc(-c3ccccc3)c3c(N4CCN(CCO)CC4)ncnc32)cc1	none (no result: ROMK mod)
CC1(C(=O)NC2CCCCCCC2)CCC(=O)N1Cc1cccs1 (configuration not stated)	none (no result: ROMK mod)
COc1ccc(CNC(=O)C/C(C)=N/NC(=O)C23CC4CC(CC(C4)C2)C3)cc1	none
Cc1cc(C(=O)NC(C)Cc2ccccc2)cc(C)c1[N+](=O)[O-] (configuration not stated)	Diaphorase inh 69
CCOC(=O)c1[nH]c2ccc(OC)cc2c1NC(=O)CN1CCC2(CC1)OCCO2	none (no result: Cl transport mod, ROMK mod)
CCCOc1ccc(-c2nc(OCC)c3ccccc3n2)cc1	WT yeast gro inh 60 (no result: Cl transport mod)
CC(=O)Nc1ccc(Oc2sc(C(=O)c3ccccc3)c(N)c2C#N)cc1	L major viab 98 (no result: ROMK mod)
COCCN(Cc1cc2cc(C)ccc2n2nnnc12)C(=S)Nc1ccc(C)cc1	L major viab 57
COc1ccc2c(c1)CCN1C2CCN2C(=O)CCC21 (configuration not stated)	none (no result: Diaphorase act, WT yeast gro inh, L major viab, Diaphorase inh)
CCc1ccc(C(=O)COC(=O)C(Cc2ccccc2)NC(=O)c2ccc(Cl)cc2)cc1 (configuration not stated)	L major viab 75.2
COc1cc(OC)cc(-c2n[nH]c(=S)n2-c2ccc3c(c2)OCCO3)c1	L major viab 70.6
COC(=O)c1ccccc1OCC(=O)N1CCN(c2ccc(OC)cc2)CC1	none (no result: ROMK mod)
CCOC(=O)N1CCC(NCCNC(=O)c2ccccc2Cl)CC1	L major viab 84 (no result: ROMK mod)
O=C(O)CC/C(=C\c1cc([N+](=O)[O-])ccc1Cl)c1nc2ccccc2s1	Cl transport mod -10 (no result: ROMK mod)
COc1ccc2nc(C)cc(SCC(=O)N/N=C/c3ccc(O)cc3O)c2c1	L major viab 98 (no result: ROMK mod)
COc1ccc(NC(=O)C(=S)NC2CCCCC2)cc1	none
c1ccc(N(c2ccccc2)c2nc(-n3ccnc3)nc(-n3ccnc3)n2)cc1	WT yeast gro inh 98 (no result: Cl transport mod)
Fc1ccc(Cn2nnnc2CN2CCN(C3CCCC3)CC2)cc1	L major viab 94 (no result: Cl transport mod)
O=C(/C=C/c1ccc([N+](=O)[O-])cc1)Nc1ncc([N+](=O)[O-])s1	L major viab 83
Cc1cc(C)c(C(=O)COC(=O)CCNS(=O)(=O)c2c(Cl)cccc2Cl)cc1C	L major viab 74 (no result: ROMK mod)
